Most compounds without a hit are left out; they make up all but 3.7% or so of the library.
KCNK3 inh: human KCNK3 channel inhibition, primary screen; hit rate 0.84% among 340,000; AID 602410; B-score at 10 µM; CHO-KCNK3 thallium flux, FluxOR fluorescence; stronger effect = lower value;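 active = B-score under library mean minus 4 SD, starting fluorescence ratio at most library mean plus 5 SD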;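 note: more negative B-score means stronger inhibition of thallium flux through KCNK3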
KCNQ1 inh: human KCNQ1 channel inhibition | CHO-K1 KCNQ1, FluxOR thallium flux fluorescence; stronger effect = higher value | B-score at 10 µM | hit rate 1.3% among 310,000 | AID 2642;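 active = compounds whose thallium flux B-score, printed positive for inhibition, exceeds three library SD while starting fluorescence stays within three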;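 note: channel opened by potassium depolarization with thallium stimulus after 20 min compound exposure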
KCNQ1 act: potentiates or activates the human KCNQ1 potassium channel | P51787 | B-score at 10 µM | hit rate 0.35% among 310,000 | CHO-K1 KCNQ1, thallium flux FluxOR fluorescence; stronger effect = higher value | AID 2648;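 active = fluorescence ratio B-score, a plate-corrected score, at least three library SD, with initial intensity B-score within 5 SD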
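Assay system: CHO-K1 cells stably expressing KCNQ1. Medium: assay buffer for compound exposure, DMSO matched across wells. Timing: 37 °C overnight plating, 90-min dark dye load, 20-min compound pretreatment. Signal: kinetic FluxOR fluorescence, 10 s baseline plus 110 s post-stimulus.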
Kir21 block: Kir2.1 (mouse) channel inhibition; HEK293-Kir2.1, FluxOR thallium flux fluorescence; stronger effect = lower value; B-score at 10 µM; hit rate 0.85% among 310,000;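 active = fluorescence ratio B-score at or below minus 3 SD of library scores, with starting-brightness B-score within 2 SD, cut at about -4.2 in these data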;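 note: channel flux triggered by added potassium and thallium sulfate stimulus; B-score of peak minus minimum fluorescence over baseline after thallium stimulus; more negative B-score means stronger Kir2.1 block with less thallium influx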
hERG rescue: hERG (human) protection from proarrhythmic block; Q12809; CHO-hERG, FluxOR thallium flux, dofetilide IC70 present; activation (rescue from dofetilide block), less the hit threshold, % at 10 µM; hit rate 0.51% among 310,000; AID 1511;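 active = activation above the mean of controls blocked by dofetilide plus 5 SD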;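 note: thallium influx through hERG after potassium depolarization seen as dye fluorescence rise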
KCNK9 block: inhibitors of human KCNK9 two-pore domain potassium channel; HEK293 KCNK9, FluxOR thallium flux fluorescence; stronger effect = lower value; B-score at 10 µM; Q9NPC2; hit rate 1.2% among 310,000; AID 488922;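 active = ratio B-score over 3 SD below the library mean, with starting fluorescence within 5 SD of its mean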;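 note: negative B-score means less thallium flux so channel inhibition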
KCNK9 block conf: confirmation of human KCNK9 potassium channel inhibitors | hit rate 43% among 4,900 | inhibition, % at 10 µM | HEK293 KCNK9 cells, FluxOR thallium flux fluorescence | shares compounds with KCNK9 block;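 active = thallium signal inhibited by more than 5 SD of the compound-free buffer control wells, on both duplicate plates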;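 note: 0% = assay buffer control wells without compound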
Kir21 sel: mouse Kir2.1 off-target activity of KCNK9 modulators; shares compounds with KCNK9 block; Kir2.1 cells, FluxOR thallium flux fluorescence; inhibition, % at 10 µM; hit rate 4% among 4,900;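 active = thallium signal drop more than 5 SD beyond the mean of the no-compound control wells, seen in both duplicate plates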;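 note: signal is fluorescence rise after thallium addition divided by baseline fluorescence; plate controls were assay buffer only for no effect and full block by chlorpromazine control for full effect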
HEK293 Tl ctr: second check of KCNK9 modulator effects in non-induced HEK293 cells; AID 492997; FluxOR thallium flux; inhibition, % at 10 µM; shares compounds with KCNK9 block; hit rate 40% among 4,900;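 active = thallium signal drop beyond 5 SD of the untreated control mean, on both duplicate plates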;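 note: plate controls were buffer only IC0 wells for no effect and SID17386958 at its maximal inhibitory level for full effect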
* = called active by the depositor.

`Cc1ccc2c(c1)N(CCC(=O)NC1CCCCC1C)C(=O)CO2` (stereo not drawn) gave KCNK3 inh inactive, KCNQ1 inh inactive, KCNQ1 act inactive, Kir21 block 0.31, hERG rescue -9, KCNK9 block inactive, KCNK9 block conf inactive, Kir21 sel inactive and HEK293 Tl ctr inactive.
O=C(O)c1ccccc1NSc1ccccc1[N+](=O)[O-] was read as KCNK3 inh inactive, KCNQ1 inh inactive, KCNQ1 act inactive, Kir21 block 0.23, hERG rescue -4 and KCNK9 block inactive.
`Cc1ccccc1CN1C[C@@H]2C[C@@H](c3cn[nH]c3-c3ccc(F)cc3)N3CCC[C@@]23C1=O` gave KCNK3 inh inactive, KCNQ1 inh inactive, KCNQ1 act inactive, Kir21 block 0.5, hERG rescue -13 and KCNK9 block inactive.
For Cc1[nH]n(C2=NCCS2)c(=O)c1N=Nc1ccccc1 the results were KCNK3 inh inactive, KCNQ1 inh inactive, KCNQ1 act inactive, Kir21 block -0.12, hERG rescue -16, KCNK9 block -12*, KCNK9 block conf inactive, Kir21 sel inactive and HEK293 Tl ctr 32%*.
COc1cc(OC)cc(-c2cc3nc4c(c(N5CCN(c6ncccn6)CC5)n3n2)CCCC4)c1 was read as KCNK3 inh -10*, KCNQ1 inh inactive, KCNQ1 act inactive, Kir21 block 1.3, hERG rescue -10, KCNK9 block -8.3*, KCNK9 block conf 31%*, Kir21 sel inactive and HEK293 Tl ctr 34%*.
For CC1(C)Oc2ccc3ccc(=O)oc3c2/C(=C/NC2CCCCC2)C1=O the results were KCNK3 inh inactive, KCNQ1 inh 8*, KCNQ1 act inactive, Kir21 block 0.63, hERG rescue -8, KCNK9 block -11*, KCNK9 block conf 35%*, Kir21 sel inactive and HEK293 Tl ctr 34%*.
For COc1ccc(COC(=O)C2CCN(C(=O)c3ccc(Cl)cc3)CC2)cc1F the results were KCNK3 inh inactive.
Screening CC(C)(C)c1ccc(OCC(O)CN2CCc3ccccc3C2)cc1 (stereo not drawn) returned KCNK3 inh inactive, KCNQ1 inh inactive, KCNQ1 act inactive, Kir21 block -0.28, hERG rescue -18 and KCNK9 block inactive.
`COc1ccccc1CN1CCc2c([nH]c3ccccc23)C1` gave KCNK3 inh inactive, KCNQ1 inh inactive, KCNQ1 act inactive, Kir21 block -1.3, hERG rescue -7 and KCNK9 block inactive.
Cc1cccc(OCCNC(=O)c2cccc(Oc3ccc(C(F)(F)F)cc3[N+](=O)[O-])c2)c1 was read as KCNK3 inh inactive, KCNQ1 inh inactive, KCNQ1 act inactive, Kir21 block 0.3, hERG rescue -9, KCNK9 block inactive, KCNK9 block conf inactive, Kir21 sel inactive and HEK293 Tl ctr inactive.
Cc1ccc(Sc2nnc(Cc3ccccc3)c3ccccc23)cc1 was read as KCNK3 inh inactive, KCNQ1 inh inactive, KCNQ1 act inactive, Kir21 block -1.2, hERG rescue -8, KCNK9 block -13*, KCNK9 block conf 70%*, Kir21 sel inactive and HEK293 Tl ctr 42%*.
`O=S(=O)(N1CCCCC1)n1c(Cc2ccccc2)nc2ccccc21` gave KCNK3 inh inactive, KCNQ1 inh inactive, KCNQ1 act inactive, Kir21 block -0.29, hERG rescue -5, KCNK9 block -21*, KCNK9 block conf 76%*, Kir21 sel inactive and HEK293 Tl ctr 42%*.
O=C(NCc1ccncc1)c1ccccc1Nc1ccc(SC(F)F)cc1 was read as KCNK3 inh inactive, KCNQ1 inh inactive, KCNQ1 act inactive, Kir21 block -0.53, hERG rescue -2 and KCNK9 block inactive.
`CN(C)c1ccc(C2C3CCCc4ccccc4C3=NN2C)cc1` (stereo not drawn) gave KCNK3 inh inactive, KCNQ1 inh inactive, KCNQ1 act inactive, Kir21 block -0.4, hERG rescue -10, KCNK9 block inactive, KCNK9 block conf inactive, Kir21 sel inactive and HEK293 Tl ctr inactive.
`O=C(Cc1csc(NC(=O)Nc2cccc(Cl)c2)n1)NC1CCCC1` gave KCNK3 inh inactive, KCNQ1 inh inactive, KCNQ1 act inactive, Kir21 block 0.89, hERG rescue -16 and KCNK9 block inactive.
For O=C(Nc1ccccc1)OCCN1CCN(Cc2ccccc2)CCC1=O the results were KCNK3 inh inactive, KCNQ1 inh inactive, KCNQ1 act inactive, Kir21 block 0.15, hERG rescue -4 and KCNK9 block inactive.
`CC(C)c1nc(N2CCN(C(=O)c3ccccc3)CC2)c(C#N)c2c1COC(C)(C)C2` gave KCNK3 inh inactive, KCNQ1 inh inactive, KCNQ1 act inactive, Kir21 block -0.31, hERG rescue -12, KCNK9 block inactive, KCNK9 block conf inactive, Kir21 sel inactive and HEK293 Tl ctr inactive.
For O=C(CCNS(=O)(=O)c1ccc(Br)cc1)NCc1ccc(Cl)cc1 the results were KCNK3 inh inactive, KCNQ1 inh inactive, KCNQ1 act inactive, Kir21 block 0.19, hERG rescue -5 and KCNK9 block inactive.
Screening CC1C(=O)N2CCCc3cc(NC(=O)C(=O)NCCc4ccccc4)cc1c32 (stereo not drawn) returned KCNK3 inh inactive, KCNQ1 inh inactive, KCNQ1 act inactive, Kir21 block 0.24, hERG rescue -9 and KCNK9 block inactive.
`CC(=O)n1cc([C@H]2C=C(C(=O)NCc3ccccc3)O[C@@H](OCc3ccc(CO)cc3)C2)c2ccccc21` gave KCNK3 inh inactive, KCNQ1 inh inactive, KCNQ1 act inactive, Kir21 block 0.02, hERG rescue -10, KCNK9 block inactive, KCNK9 block conf inactive, Kir21 sel inactive and HEK293 Tl ctr inactive.
For O=C(COc1ccc(F)cc1F)N1CCCCCCC1 the results were KCNK3 inh inactive, KCNQ1 inh inactive, KCNQ1 act inactive, Kir21 block 0.59, hERG rescue -9 and KCNK9 block inactive.
Clc1ccc(COn2c(-c3ccc(Cl)cc3)nc3ccccc32)cc1 was read as KCNK3 inh -11*, KCNQ1 inh inactive, KCNQ1 act inactive, Kir21 block 1.5, hERG rescue -12, KCNK9 block -16*, KCNK9 block conf 80%*, Kir21 sel inactive and HEK293 Tl ctr 36%*.
Screening Cc1cn(C2OC(COC(=O)c3ccccc3)C(O)C2O)c(=O)[nH]c1=O (stereo not drawn) returned KCNK3 inh inactive, KCNQ1 inh inactive, KCNQ1 act inactive, Kir21 block 0.31, hERG rescue -14 and KCNK9 block inactive.
